Results on 16 compounds are retold here after ChEMBL document CHEMBL2331535, “Discovery and Biological Profiling of Potent and Selective mTOR Inhibitor GDC-0349” (ACS Med Chem Lett, 2013).

The source made the active and inactive calls. The rule behind the calls is not given here. A value given as a limit tells only on which side of the number the result lay.

In one data set the target is Cytochrome P450 3A4 (Homo sapiens, UniProt P08684). In words: Time-dependent inhibition of CYP3A4 in human liver microsome using midazolam as substrate by TDI shift assay. The data set is classed as ADME, microsomes. Put shortly:
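CYP3A4 time-dependent inhibition shift assay in human liver microsomes with NADPH cofactor and midazolam as probe substrate. The compound was preincubated for 30 min and compared with no preincubation. A left shift of the CYP activity curve after preincubation designates the compound TDI positive.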
Background: Liver microsomes are vesicles of endoplasmic reticulum, rich in cytochrome P450 enzymes.

Data set [1] relates to PC-3. In words: Antiproliferative activity against PTEN-null human PC3 cells. The data set is classed as functional, cell-based. Put shortly: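 PC3 prostate cancer cells (PTEN loss, PI3K-AKT-mTOR pathway activated) used for the antiproliferation assay. Activity is expressed as EC50 in nM.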
The subject of data set [2] is A549. Kind of data set: Antitumor activity against KRas mutant, LKB1 deficient human A549 cells xenografted in mouse assessed as tumor growth inhibition at 5 to 30 mg/kg, po qd. The data set is classed as functional, organism-based.
Data set [3] has as its system A549. Kind of data set: Antitumor activity against KRas mutant, LKB1 deficient human A549 cells xenografted in po dosed mouse assessed as delay in tumor growth administered qd in presence of MEK inhibitor, GDC-0973. The data set is classed as functional, organism-based. (In general: A xenograft is tissue or cells of one species grown in another, often human tumour cells in immunodeficient mice.)

The subject of the next data set is 786-0. In words: Antitumor activity against VHL mutant human 786-0 cells xenografted in po dosed nu/nu mouse assessed as tumor growth inhibition administered qd for 14-21 days. It is filed as functional, organism-based.
In data set [4] the test system is PC-3. Kind of data set: Antitumor activity against PTEN-null human PC3 cells xenografted in po dosed NCR nude mouse assessed as tumor growth inhibition administered qd for 14-21 days. It is filed as functional, organism-based.
The subject of data set [5] is Homo sapiens. In words: Antitumor activity against PI3K-mutant human MCF7-neo/Her2 cells xenografted in po dosed NCR nude mouse assessed as tumor growth inhibition administered qd for 14-21 days. It is filed as functional, organism-based. In a few lines:
(§1)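 MCF7-neo/Her2 (PI3K-mutant) breast cancer xenografts in athymic mice. Compound given orally once daily at 10, 20, 30, 40, 50, 60, 70 and 80 mg/kg QD, with a vehicle group (0 mg/kg). Tumor growth inhibition was tracked, and body weight change was monitored up to the highest dose.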

For data set [6], the system named is Homo sapiens. In words: Decrease in phosphorylation of Akt at Ser473 in PI3K-mutant human MCF7-neo/Her2 cells xenografted in NCR nude mouse at 25 to 100 mg/kg, po. It is filed as functional, organism-based.
Data set [7] relates to Homo sapiens. In words: Decrease in phosphorylated 4-EBP1 level in PI3K-mutant human MCF7-neo/Her2 cells xenografted in NCR nude mouse at 25 to 100 mg/kg, po. The data set is classed as functional, organism-based.
The test system of data set [8] is Homo sapiens. In words: Antitumor activity against PI3K-mutant human MCF7-neo/Her2 cells xenografted in po dosed NCR nude mouse assessed as tumor growth inhibition administered once daily for 14-21 days.
A short description of data set [9]: In vivo clearance in mouse. It is filed as ADME, organism-based.
Data set [10] deals with Mus musculus. Kind of data set: Toxicity in po dosed mouse xenografted with KRas mutant, LKB1 deficient human A549 cells assessed as body weight changes administered qd in presence of MEK inhibitor, GDC-0973. It is filed as organism-based. The note with it: in vivo.
The subject of data set [11] is Plasma. Kind of data set: Free plasma clearance in rat. The data set is classed as ADME, cell-free.
In data set [12] the test system is Plasma. Kind of data set: Free plasma clearance in mouse. It is filed as ADME, cell-free.
Data set [13] in a line: Dissociation constant, pKa of the compound. The data set is classed as physicochemical.
Data set [14] relates to Mus musculus. Kind of data set: Toxicity in NCR nude mouse xenografted with human PI3K-mutant MCF7-neo/Her2 cells assessed as body weight changes up to 80 mg/kg, po qd for 14-21 days. The data set is classed as organism-based. Details: dose 80 mg/kg, route oral. The conditions noted are these: in vivo. In a few lines: as §1
Data set [15] is described as follows: Antitumor activity against PI3K-mutant human MCF7-neo/Her2 cells xenografted in po dosed NCR nude mouse assessed as tumor growth inhibition at maximum tolerated dose administered qd for 14-21 days. It is filed as functional. In a few lines: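 Athymic mice bearing MCF7-neo/Her2 breast tumour xenografts (PI3K-mutant) were given the drug orally once daily at 10, 20, 30, 40, 50, 60, 70 or 80 mg/kg, with a vehicle (0 mg/kg) group. Read-out was tumour growth inhibition across the dose range, with body weight change also tracked.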

Sequence of Cytochrome P450 3A4 (P08684 whole entry): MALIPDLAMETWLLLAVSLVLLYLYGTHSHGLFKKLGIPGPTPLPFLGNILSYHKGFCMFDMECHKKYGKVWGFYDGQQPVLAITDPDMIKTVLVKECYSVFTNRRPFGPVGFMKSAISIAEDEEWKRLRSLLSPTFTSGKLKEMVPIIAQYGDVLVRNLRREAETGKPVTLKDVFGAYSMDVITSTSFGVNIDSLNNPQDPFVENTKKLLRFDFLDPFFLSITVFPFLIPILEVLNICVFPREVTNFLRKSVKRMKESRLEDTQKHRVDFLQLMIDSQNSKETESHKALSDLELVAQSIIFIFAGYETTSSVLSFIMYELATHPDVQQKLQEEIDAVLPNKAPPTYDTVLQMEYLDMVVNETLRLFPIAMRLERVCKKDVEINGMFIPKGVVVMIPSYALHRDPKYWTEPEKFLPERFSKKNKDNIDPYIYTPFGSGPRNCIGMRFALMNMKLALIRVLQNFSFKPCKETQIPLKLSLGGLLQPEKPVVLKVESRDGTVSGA

As to `CCNC(=O)Nc1ccc(-c2nc3c(c(N4CCOC[C@@H]4C)n2)CCN(c2cc(C)ncn2)C3)cc1`, the IC50 (commonly the concentration at which inhibition is half-maximal) at Cytochrome P450 3A4 is 8.4 µM.
Take `O=c1cccc(Nc2ccc(-c3nc4c(c(N5CCOCC5)n3)CCN(c3ncccn3)C4)cc2)[nH]1`: in the data set with PC-3 [1], a half-maximal effect (EC50) was put at 1300 nM.
Still for that read-out and setting: next, `O=C(NCCF)Nc1ccc(-c2nc3c(c(N4CCOCC4)n2)CCN(c2ncccn2)C3)cc1`: 58 nM.
Turning to `CCNC(=O)Nc1ccc(-c2nc3c(c(N4CCOC[C@@H]4C)n2)CCN(C2COC2)C3)cc1`, the TGI entry with A549 [2], in the data set on A549 [3], in the data set with 786-0, with PC-3 [4] and with Homo sapiens [8] was “Active” throughout. Further, the inhibition entry in the data set with Homo sapiens [5] is “Dose-dependent effect”. Besides, the inhibition result with Homo sapiens [6] and in the data set with Homo sapiens [7] was “Active” throughout.
Turning to `C[C@H]1COCCN1c1nc(-c2ccc(Nc3nccc(=O)[nH]3)cc2)nc2c1CCN(c1ncccn1)C2`, the clearance (usually the rate of elimination divided by the concentration) in data set [9] was determined as 78 mL/min/kg. In the data set with PC-3 [1], the EC50 – broadly, the concentration that produces a half-maximal response – turned out to be 25 nM.
Turning to `CCNC(=O)Nc1ccc(-c2nc3c(c(N4CCOC[C@@H]4C)n2)CCN(c2nccn2C)C3)cc1`, the IC50 at Cytochrome P450 3A4 is over 10 µM.
Take `CCNC(=O)Nc1ccc(-c2nc3c(c(N4CCOC[C@@H]4C)n2)CCN(C2COC2)C3)cc1` [RG-7603]: the Activity entry with Mus musculus [10] is reported as “Non-toxic”. The figures for the CL free with Plasma [11] and in the data set on Plasma [12] were 171 mL/min/kg and 100 mL/min/kg, respectively. For the same compound, the pKa (in general, the negative logarithm of the acid dissociation constant) in [13] was 5.
As to `C[C@H]1COCCN1c1nc(-c2ccc(Nc3nn(C)c(=O)[nH]3)cc2)nc2c1CCN(c1ncccn1)C2`, the EC50 in the data set with PC-3 [1] turned out to be 139 nM.
As for `CS(=O)(=O)N1CCN(Cc2cc3nc(-c4cccc5[nH]ncc45)nc(N4CCOCC4)c3s2)CC1` [PICTILISIB], the Activity result in the data set on Mus musculus [10] was “Non-toxic”. Moreover, the TGI result with A549 [2] and in the data set with A549 [3] was “Active” each time.
`CCNC(=O)Nc1ccc(-c2nc3c(c(N4CCOC[C@@H]4C)n2)CCN(c2ncc(F)cn2)C3)cc1`: on Cytochrome P450 3A4, the concentration for half-maximal inhibition (IC50) was found to be 1.4 µM.
The compound `CCNC(=O)Nc1ccc(-c2nc3c(c(N4CCOCC4)n2)CCN(c2ncccn2)C3)cc1` came in with an EC50 in the data set on PC-3 [1] of 310 nM.
With `CCNC(=O)Nc1ccc(-c2nc3c(c(N4CCOC[C@@H]4C)n2)CCN(c2ccnc(C)n2)C3)cc1`, the IC50 at Cytochrome P450 3A4 was found to be 3.3 µM.
In the case of `CCNC(=O)Nc1ccc(-c2nc3c(c(N4CCOC[C@@H]4C)n2)CCN(C(C)C)C3)cc1`, the IC50 on Cytochrome P450 3A4 is over 10 µM. The compound further gave a pKa in data set [13] of 7.6.
For `CCNC(=O)Nc1ccc(-c2nc3c(c(N4CCOC[C@@H]4C)n2)CCN(C2COC2)C3)cc1.CS(=O)(=O)O`, the Activity with Mus musculus [14] is under 10%. The TGI in data set [15] came to 99%.
For the compound `CCNC(=O)Nc1ccc(-c2nc3c(c(N4CCOC[C@@H]4C)n2)CCN(c2ncccn2)C3)cc1`, the CL free in the data set with Plasma [11] was 1538 mL/min/kg; in the data set with Plasma [12] it was 1818 mL/min/kg. Also, a half-maximal response with PC-3 [1] (EC50) required 147 nM.
`CCNc1c(Nc2ccc(-c3nc4c(c(N5CCOC[C@@H]5C)n3)CCN(c3ncccn3)C4)cc2)c(=O)c1=O` registered an EC50 with PC-3 [1] of 667 nM.
